This is an account of results in PMC4184708 (Pharmacology Research & Perspectives, 2014).

One data set relates to Caco-2 cell monolayers. In words: Transepithelial apical to basolateral. It counts as in vitro ADME, human. The settings on record: Caco-2 monolayers, NaCl-reduced HBSS versus HBSS. The procedure, abridged: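 Caco-2 cells (passages 10–18) were seeded at 8.9·10^4 cells cm−2 on 1.12 cm2 polycarbonate inserts (0.4 μm) and run 20 days post seeding, with TEER monitored. 1.0 mmol/L test compound was applied apically, alone or with amino acid or dipeptide inhibitors (35.0–152.5 mmol/L) in NaCl-reduced HBSS (mannitol to 270–310 mOsmol L−1), or with low fat infant formula 150 mg mL−1 in water. Controls were in HBSS and NaCl-reduced HBSS.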

The subject of another data set is Caco-2 cells. In words: Apical vigabatrin uptake in Caco-2 cells. The format is in vitro ADME, human. The procedure, abridged: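 Caco-2 cells (passages 10–18) were seeded at 8.9·10^4 cells cm−2 in 24-well plates and used 6 days post seeding. Low fat infant formula: 150 mg mL−1 was incubated 15 min at 37°C, centrifuged 15 min at 18000g and 4°C, and the supernatant was re-spun to remove lipids. Uptake rate is in nmol min−1 cm−2; n = 3–4.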

The nature of data set [1]: Pharmacokinetics of vigabatrin after iv or oral administration to rats. It counts as in vivo, male Sprague–Dawley rats.
A short description of the next data set: Absorption rate constant. It counts as in vivo, male Sprague–Dawley rats. Particulars: rats.
The nature of data set [2]: Pharmacokinetics of acetaminophen. It counts as in vivo, male Sprague–Dawley rats. The settings on record: rats.
Data set [3] can be described thus: Acetaminophen deconvolution profiles and rate of gastric emptying. The format is in vivo, male Sprague–Dawley rats. Particulars: rats, deconvolution profile, after 30 min.
The nature of data set [4]: Paracellular flux: A–B transport of [14C]-mannitol across Caco-2 cell monolayers. It counts as in vitro ADME. The settings on record: human. (In general: Caco-2 monolayers are a common model of the intestinal barrier.)
[5] abbreviates: rats, vigabatrin 1.0 mg kg^−1 PO, formulation 1, dietary component none.
Where [6] appears, read: rats, vigabatrin 1.0 mg kg^−1 PO, formulation 5, with Sar 200 mg kg^−1.
Setting [7] is: rats, vigabatrin 1.0 mg kg^−1 PO, formulation 6, with BCH 200 mg kg^−1.
Setting [8] is: rats, vigabatrin 10 mg kg^−1 PO, formulation 7, dietary component none.
The mark [9] stands for this setting: rats, vigabatrin 10 mg kg^−1 PO, formulation 10, with Sar 200 mg kg^−1.
The mark [10] stands for this setting: oral coadministration with 120 mg kg^−1 acetaminophen.

In general, AUC(0-inf) refers to the area under the concentration-time curve extrapolated to infinity. A low value points to less exposure. As a reminder, the Cmax is the peak of the concentration-time curve. As a reminder, the Tmax is the time from dosing to the highest level. Regarding `C=CC(N)CCC(=O)O` (stereo not drawn) [vigabatrin], the “transport of vigabatrin in the apical to basolateral direction” value in the data set with Caco-2 cell monolayers is on record as “unaffected”. Further, the “apical vigabatrin uptake rate” value in the data set on Caco-2 cells (apical pH 6.0, control) is listed as 1.01 ± 0.11 nmol min^−1 cm^−2; with Caco-2 cells (apical pH 6.0, in the presence of Gly-Gly), 0.48 ± 0.07 nmol min^−1 cm^−2; in the data set with Caco-2 cells (apical pH 6.0, in the presence of low fat infant formula), 0.53 ± 0.09 nmol min^−1 cm^−2; in the data set on Caco-2 cells (apical pH 7.4, control), 0.31 ± 0.04 nmol min^−1 cm^−2; in the data set with Caco-2 cells (apical pH 7.4, in the presence of Gly-Gly) it was 0.25 ± 0.03 nmol min^−1 cm^−2; in the data set on Caco-2 cells (apical pH 7.4, in the presence of low fat infant formula), 0.28 ± 0.06 nmol min^−1 cm^−2. This molecule also gave a clearance in data set [1] (male, Sprague-Dawley, rat, plasma, iv, 1 mg/kg) of 7.1 mL/min/kg. In data set [1] (male, Sprague-Dawley, rat, plasma, po, 10 mg/kg, AUC0–∞, rats, vigabatrin 10 mg kg^−1 PO, formulation 7, dietary component none), this molecule gave an AUC(0-inf) of 17800 ± 808 ng·h/mL. The molecule further returned a Cmax in data set [1] (male, Sprague-Dawley, rat, plasma, po, 10 mg/kg, Cmax, rats, vigabatrin 10 mg kg^−1 PO, formulation 7, dietary component none) of 13600 ± 953 ng/mL. The molecule further had a k el in data set [1] (male, Sprague-Dawley, rat, plasma, po, 10 mg/kg, ke, rats, vigabatrin 10 mg kg^−1 PO, formulation 7, dietary component none) of 0.000194 s⁻¹. Moreover, the Tmax in data set [1] (male, Sprague-Dawley, rat, plasma, po, 10 mg/kg, tmax, median [Q1, Q3], rats, vigabatrin 10 mg kg^−1 PO, formulation 7, dietary component none) worked out at 19.8 min. For the same molecule, the “time of maximal plasma concentration (Cmax) after oral administration” value in data set [1] (rats, oral administration of 1.0 or 10.0 mg kg^−1 vigabatrin) is 0.25 to 0.33 h. Besides, the CL in data set [1] (setting [5]) came to 9.68 ± 0.5 mL/min/kg; in data set [1] (setting [6]) it was 9.53 ± 0.383 mL/min/kg; in data set [1] (setting [7]), 9.13 ± 0.333 mL/min/kg; in data set [1] (setting [8]) it was 9.45 ± 0.4 mL/min/kg; in data set [1] (setting [9]), 10.6 ± 0.533 mL/min/kg. Further, the Fabs came out at 72 ± 4% in data set [1] (setting [5]); 73 ± 3% in data set [1] (setting [6]); 76 ± 3% in data set [1] (setting [7]); 100% in data set [1] (rats, vigabatrin 1.0 mg kg^−1 iv, formulation 0, dietary component none); 74 ± 3% in data set [1] (setting [8]); 66 ± 3% in data set [1] (setting [9]). In addition, the ka was found to be 5.2 ± 0.3 in “Absorption rate constant” (vigabatrin 1 mg kg^−1, DC fitted to eq. 9, with Low fat milk); 5.3 ± 0.9 in “Absorption rate constant” (vigabatrin 1 mg kg^−1, DC fitted to eq. 9, with Milk); 2.9 ± 0.2 in the data set “Absorption rate constant” (vigabatrin 1 mg kg^−1, DC fitted to eq. 9, with Sar); 2.6 ± 0.1 in the data set “Absorption rate constant” (vigabatrin 1 mg kg^−1, PC fitted to eq. 10, with Low fat milk); 2.8 ± 0.3 in the data set “Absorption rate constant” (vigabatrin 1 mg kg^−1, PC fitted to eq. 10, with Milk); 1.6 ± 0.1 in “Absorption rate constant” (vigabatrin 1 mg kg^−1, PC fitted to eq. 10, with Sar). Besides, the ka in the data set “Absorption rate constant” (vigabatrin 1 mg kg^−1, deconvolution curve (DC) fitted to eq. 9, Control) stood at 7.9 ± 1.9; in “Absorption rate constant” (vigabatrin 10 mg kg^−1, DC fitted to eq. 9, with Low fat milk), 5.0 ± 0.3; in the data set “Absorption rate constant” (vigabatrin 10 mg kg^−1, DC fitted to eq. 9, with Milk) it was 4.1 ± 0.5; in the data set “Absorption rate constant” (vigabatrin 10 mg kg^−1, DC fitted to eq. 9, with Sar), 3.2 ± 0.2; in the data set “Absorption rate constant” (vigabatrin 10 mg kg^−1, PC fitted to eq. 10, with Low fat milk), 2.6 ± 0.1; in “Absorption rate constant” (vigabatrin 10 mg kg^−1, PC fitted to eq. 10, with Milk) it was 2.6 ± 0.3. For the same molecule, the ka is 1.7 ± 0.1 in “Absorption rate constant” (vigabatrin 10 mg kg^−1, PC fitted to eq. 10, with Sar) and 8.1 ± 2.3 in the data set “Absorption rate constant” (vigabatrin 10 mg kg^−1, deconvolution curve (DC) fitted to eq. 9, Control).

`CC(=O)Nc1ccc(O)cc1` [acetaminophen] had an AUC(0-inf) in data set [2] (male, Sprague-Dawley, rat, plasma, iv, 120 mg/kg, AUC0–∞, acetaminophen 120 mg kg^−1 iv, formulation 00, dietary component none) of 155000 ± 4000 ng·h/mL. For the same molecule, in data set [2] (male, Sprague-Dawley, rat, plasma, iv, 120 mg/kg, ke, acetaminophen 120 mg kg^−1 iv, formulation 00, dietary component none), the k el is 0.000306 s⁻¹. Further, the Fabs in data set [2] (acetaminophen 120 mg kg^−1 iv, formulation 00, dietary component none) worked out at 100 ± 3%. For the same molecule, the “cumulative fraction of acetaminophen absorbed” value in data set [3] is listed as “about 90%”.

In the case of `CNCC(=O)O` [Sar, sarcosine], the “effect on tmax of vigabatrin” value in data set [1] (rats, oral coadministration with 1.0 and 10.0 mg kg^−1 vigabatrin) was “significant prolonging effect”. In addition, in data set [1] (rats, oral coadministration with vigabatrin), the “effect on Cmax of vigabatrin” value was “significantly decreased”. Further, in data set [2] (setting [10]), the “effect on Cmax of acetaminophen” value is recorded as “did not alter” and the “effect on tmax of acetaminophen” value is recorded as “did not alter”.

Take `NC1(C(=O)O)CC2CCC1C2` (stereo not drawn) [BCH, 2-amino-2-norbornanecarboxylic acid]: in data set [1] (rats, oral administration of 1.0 mg kg^−1 vigabatrin), the “effect on the pharmacokinetic parameters of vigabatrin absorption” value is on record as “did not significantly alter”.

As a reminder, the Papp is a coefficient for how fast a substance crosses the barrier. Low values mean poor permeation, high ones ready permeation. On to `OC[C@@H](O)[C@@H](O)[C@H](O)[C@H](O)CO` [mannitol, D-[1-^14C]-mannitol], for which the Papp in data set [4] amounted to 0.16 ×10⁻⁶ cm/s.
